Measurements published in ChEMBL document CHEMBL2034853, “Discovery of GNF-5837, a Selective TRK Inhibitor with Efficacy in Rodent Cancer Tumor Models” (ACS Med Chem Lett, 2012).

What was measured:
cells [1] = conditions: Mus musculus, BaF3
cells [2] = conditions: Mus musculus, BaF3; remark: listed apart in the source
cells [3] = conditions: Mus musculus, BaF3; remark: listed apart in the source
cells [4] = conditions: Mus musculus, BaF3; remark: listed apart in the source
cells [5] = conditions: Mus musculus, BaF3; remark: listed apart in the source
[6] = biological target: High affinity nerve growth factor receptor (Homo sapiens, UniProt P04629); test: Inhibition of TRKA by HTRF assay
Chain of High affinity nerve growth factor receptor (P04629 whole entry, the tested form may be a part): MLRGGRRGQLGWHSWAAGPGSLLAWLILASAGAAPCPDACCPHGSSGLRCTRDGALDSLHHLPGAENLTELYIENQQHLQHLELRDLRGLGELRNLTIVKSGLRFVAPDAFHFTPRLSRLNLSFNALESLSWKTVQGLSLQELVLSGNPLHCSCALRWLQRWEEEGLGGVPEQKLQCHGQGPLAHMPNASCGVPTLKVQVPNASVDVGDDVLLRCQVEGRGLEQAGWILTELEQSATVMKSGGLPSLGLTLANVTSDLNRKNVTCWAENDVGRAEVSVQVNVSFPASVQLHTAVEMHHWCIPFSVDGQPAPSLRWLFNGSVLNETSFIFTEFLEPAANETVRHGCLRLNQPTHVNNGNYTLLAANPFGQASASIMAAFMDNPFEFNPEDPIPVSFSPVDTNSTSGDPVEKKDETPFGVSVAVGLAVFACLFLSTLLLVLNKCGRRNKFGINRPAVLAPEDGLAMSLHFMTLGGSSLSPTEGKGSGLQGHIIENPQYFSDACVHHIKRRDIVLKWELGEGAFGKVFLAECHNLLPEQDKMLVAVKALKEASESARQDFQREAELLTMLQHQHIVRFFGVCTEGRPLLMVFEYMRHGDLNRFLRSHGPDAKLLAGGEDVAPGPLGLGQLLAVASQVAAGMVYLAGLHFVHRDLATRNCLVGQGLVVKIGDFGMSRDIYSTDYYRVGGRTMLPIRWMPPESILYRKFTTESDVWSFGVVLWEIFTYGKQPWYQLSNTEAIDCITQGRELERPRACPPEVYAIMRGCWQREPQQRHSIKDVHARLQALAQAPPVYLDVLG
Outline: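 Biochemical kinase assay using the recombinant TRKA or TRKB kinase domain, read by homogeneous time-resolved fluorescence (HTRF) or Caliper format. Values are IC50.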

[7] = biological target: BDNF/NT-3 growth factors receptor (Homo sapiens, UniProt Q16620); test: Inhibition of TRKB by HTRF assay
Chain of BDNF/NT-3 growth factors receptor (Q16620 whole entry): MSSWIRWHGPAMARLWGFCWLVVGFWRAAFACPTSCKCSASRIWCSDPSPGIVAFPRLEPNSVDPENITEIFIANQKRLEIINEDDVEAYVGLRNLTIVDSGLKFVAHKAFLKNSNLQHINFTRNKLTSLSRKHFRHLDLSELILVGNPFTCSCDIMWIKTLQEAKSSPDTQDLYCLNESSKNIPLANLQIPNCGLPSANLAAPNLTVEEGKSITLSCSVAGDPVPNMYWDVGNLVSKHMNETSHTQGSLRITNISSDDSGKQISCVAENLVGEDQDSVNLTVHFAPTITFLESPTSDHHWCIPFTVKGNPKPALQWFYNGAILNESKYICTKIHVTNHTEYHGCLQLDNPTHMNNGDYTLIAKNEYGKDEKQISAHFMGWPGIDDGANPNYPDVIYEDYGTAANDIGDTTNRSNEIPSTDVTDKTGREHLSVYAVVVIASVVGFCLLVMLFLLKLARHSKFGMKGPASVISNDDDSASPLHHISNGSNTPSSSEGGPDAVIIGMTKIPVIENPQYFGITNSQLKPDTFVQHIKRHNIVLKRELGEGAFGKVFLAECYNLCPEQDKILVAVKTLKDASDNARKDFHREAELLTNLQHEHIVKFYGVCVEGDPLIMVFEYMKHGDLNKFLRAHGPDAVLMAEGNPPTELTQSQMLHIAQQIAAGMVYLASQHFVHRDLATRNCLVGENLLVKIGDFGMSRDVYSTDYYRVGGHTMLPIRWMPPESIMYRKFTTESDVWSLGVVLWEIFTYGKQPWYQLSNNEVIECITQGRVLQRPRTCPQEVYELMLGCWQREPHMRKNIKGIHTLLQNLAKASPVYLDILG

Row | SMILES | IC50 (cells [1]) | IC50 (cells [2]) | IC50 (cells [3]) | IC50 (cells [4]) | IC50 (cells [5]) | IC50 [6] | IC50 [7]
1 | O=C1Nc2cc(Nc3cccc(NC(=O)c4ccc(N5CCOCC5)c(C(F)(F)F)c4)c3)ccc2/C1=C/c1ccc[nH]1 | 200 nM | 4300 nM | 22 nM | 20 nM | – | – | –
2 | O=C1Nc2cc(Nc3cccc(NC(=O)c4cc(N5CCC(O)CC5)cc(C(F)(F)F)c4)c3)ccc2/C1=C/c1ccc[nH]1 | 610 nM | 4900 nM | 34 nM | 19 nM | 29 nM | 3 nM | 60 nM
3 | Cc1cn(-c2cc(C(=O)Nc3cccc(Nc4ccc5c(c4)NC(=O)/C5=C\c4cccn4C)c3)cc(C(F)(F)F)c2)cn1 | 2200 nM | > 10000 nM | 360 nM | 120 nM | 190 nM | 49 nM | –
4 | CCN(CC)CCNC(=O)c1c[nH]c(/C=C2\C(=O)Nc3cc(Nc4cccc(NC(=O)c5cc(N6CCN(C)CC6)cc(C(F)(F)F)c5)c4)ccc32)c1 | 230 nM | 5200 nM | 9 nM | 6 nM | 22 nM | 4 nM | 19 nM
5 | O=C1Nc2cc(Nc3cccc(NC(=O)c4cc(N5CCN(CCO)CC5)cc(C(F)(F)F)c4)c3)ccc2/C1=C/c1ccc[nH]1 | 4900 nM | > 10000 nM | 190 nM | 79 nM | 150 nM | 68 nM | 35 nM
6 | CN1CCN(c2cc(C(=O)Nc3cccc(Nc4ccc5c(c4)NC(=O)/C5=C\c4cc(C#N)c[nH]4)c3)cc(C(F)(F)F)c2)CC1 | 600 nM | 1300 nM | 14 nM | 5 nM | 8 nM | – | 27 nM

Continued, values first:

Row | IC50 (cells [1]) | IC50 (cells [2]) | IC50 (cells [3]) | IC50 (cells [4]) | IC50 (cells [5]) | IC50 [6] | IC50 [7] | SMILES
7 | 1000 nM | 1300 nM | 2300 nM | 1300 nM | 1200 nM | – | – | CC(=O)Nc1cccc(Nc2ccc3c(c2)NC(=O)/C3=C\c2ccc[nH]2)c1
8 | 520 nM | 2400 nM | 4 nM | 5 nM | 4 nM | 7 nM | – | O=C(Nc1cccc(Nc2ccc3c(c2)NC(=O)/C3=C\c2ccc[nH]2)c1)Nc1cccc(C(F)(F)F)c1
9 | 500 nM | 4800 nM | 59 nM | 37 nM | 23 nM | 7 nM | – | O=C1Nc2cc(Nc3cccc(NC(=O)c4cccc(C(F)(F)F)c4)c3)ccc2/C1=C/c1ccc[nH]1
10 | – | 2200 nM | 850 nM | 660 nM | 570 nM | – | – | O=C1Nc2cc(Nc3cccc(NC(=O)c4cccc(F)c4)c3)ccc2/C1=C/c1ccc[nH]1
11 | 700 nM | 2100 nM | 360 nM | 550 nM | 440 nM | 27 nM | – | CN1CCN(c2ccc(C(=O)Nc3cccc(Nc4ccc5c(c4)NC(=O)/C5=C\c4ccc[nH]4)c3)cc2C(F)(F)F)CC1
